The nature of data set [1]: Inhibition of pseudotyped HIV/MARV GP infected in human A549 cells assessed as reduction in virus entry measured after 48 hrs by luciferase reporter gene assay. In kind it is cell-based, Marburgvirus. To be noted: Orthomarburgvirus, A549, 48 h.
Data set [2] relates to A549. As to the kind of experiment: Inhibition of pseudotyped HIV/EBOV GP infected in human A549 cells assessed as reduction in virus entry at 12.5 uM measured after 48 hrs by luciferase reporter gene assay relative to control. The data set is classed as cell-based. Conditions: Ebolavirus. Summed up:
(§1)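 Low-passage A549 cells are infected with HIV-based pseudovirions carrying EBOV or MARV GP and a luciferase reporter, with or without compound at 12.5 μM. […] Toremifene is the positive control.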
A general note: A reporter such as luciferase makes a cellular process visible.

Data set [3] relates to A549. As to the kind of experiment: Inhibition of pseudotyped HIV/MARV GP infected in human A549 cells assessed as reduction in virus entry at 12.5 uM measured after 48 hrs by luciferase reporter gene assay relative to control. Conditions: Marburgvirus. In kind it is cell-based. Put shortly:
as §1

Data set [4] in a line: Selectivity index, ratio of CC50 for human A549 cells to EC50 for HIV/EBOV-GP infected in human A549 cells. In kind it is toxicity, cell-based. To be noted: read-out: Ratio CC50/EC50. Put shortly:
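Ratio CC50/EC50. CC50 is A549 cytotoxicity by CellTiter 96 aqueous nonradioactive cell proliferation assay.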

A short description of data set [5]: Inhibition of pseudotyped HIV/EBOV GP infected in human A549 cells assessed as reduction in virus entry measured after 48 hrs by luciferase reporter gene assay. In kind it is cell-based, Ebolavirus. To be noted: Orthoebolavirus, A549, 48 h.
The nature of data set [6]: Metabolic stability in Sprague-Dawley rat pooled plasma assessed as parent compound remaining at 20 uM after 60 mins by HPLC analysis. The data set is classed as ADME, cell-free. To be noted: read-out: Stability. Summed up:
(§2)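 Stability is reported as % of compound remaining after 60 min incubation in plasma or liver microsomes, relative to t0.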

The test system of data set [7] is Zaire ebolavirus. As to the kind of experiment: Antiviral activity against Ebola virus 1976 Mayinga infected in human HeLa cells pretreated for 1 hr followed by virus infection measured after 24 hrs by Hoechst staining-based immunofluorescence assay. In kind it is functional, organism-based.
Data set [8] deals with Marburgvirus. As to the kind of experiment: Antiviral activity against Marburg virus Lake Victoria, 2005 Angola infected in human HeLa cells pretreated for 1 hr followed by virus infection measured after 24 hrs by Hoechst staining-based immunofluorescence assay. In kind it is functional, organism-based, Lake Victoria marburgvirus. To be noted: Orthomarburgvirus, Angola2005, HeLa.

Data set [9] in a line: Selectivity index, ratio of CC50 for human HeLa cells to EC50 for Ebola virus 1976 Mayinga in human HeLa cells. The data set is classed as toxicity, cell-based. To be noted: read-out: Ratio CC50/EC50.
Data set [10] is described as follows: Metabolic stability in human liver microsomes assessed as parent compound remaining after 60 mins in presence of NADPH by HPLC analysis. In kind it is ADME, Microsome. Conditions: read-out: Stability. Put shortly:
as §2
(Microsomes from liver hold many membrane-bound enzymes, among them those of drug oxidation.)

The nature of data set [11]: Metabolic stability in human pooled plasma assessed as parent compound remaining at 20 uM after 60 mins by HPLC analysis. To be noted: read-out: Stability. In kind it is ADME, cell-free. Summed up:
as §2

The nature of data set [12]: Metabolic stability in Fischer F344 rat liver microsomes assessed as parent compound remaining after 60 mins in presence of NADPH by HPLC analysis. The data set is classed as ADME, Microsome. Conditions: read-out: Stability. Summed up:
as §2

The results in this text go back to ChEMBL document CHEMBL4619772 (J Med Chem, 2020).

On to `O=C(Nc1cccc(C(F)(F)F)c1)c1ccc(CN2CCCCC2)cc1`, for which the EC50 turned out to be 1.41 µM in data set [1] and 2.97 µM in [5]. Also, the inhibition in [2] is 82.2%; in [3], 57.5%. The selectivity ratio in data set [4] amounted to 15.

Take `COC(=O)c1ccc2c(c1)CCCN2C(=O)c1ccc(CN2CCCCC2)cc1`: the figures for the inhibition in [2] and in data set [3] were 25.1% and 0%, respectively.

As for `O=C(c1ccc(CN2CCCCC2)cc1)N1CCc2ccc(C(F)(F)F)cc21`, the remaining at 1 h, 20 µM in data set [6] turned out to be 0%; in data set [11], 85%. Moreover, the EC50 in data set [1] worked out at 1.46 µM; in data set [7] it was 3.22 µM; in data set [8], 8.17 µM; in [5], 1.68 µM. For the same compound, the inhibition in data set [2] came out at 83.7%; in [3] it was 59.2%. The selectivity ratio in data set [4] amounted to 38; in data set [9] it was 39. Besides, the results for the remaining at 1 h in data set [10] and in data set [12] were 31% and 0%, respectively.

`O=C(c1ccc(CN2CCCCC2)cc1)n1ccc2ccc(C(F)(F)F)cc21`: the inhibition in data set [2] and in data set [3] was 0% throughout.

Consider `COC(=O)c1ccc(NC(=O)c2ccc(CN3CCN(C)CC3)cc2)cc1`, for which the inhibition was found to be 29.4% in [2] and 30.3% in data set [3].

Turning to `CC(c1ccc(C(=O)NCC2COC3(CCCCC3)O2)cc1)N1CCCCC1` (stereo unspecified), the figures for the inhibition in [2] and in data set [3] were 56% and 37.2%, respectively.

`COC(=O)c1ccc(NC(=O)c2cccc(CN3CCCCC3)c2)cc1`: the results for the inhibition in [2] and in [3] were 13% and 5.9%, respectively.

Regarding `O=C(Nc1ccc(C2CCCCC2)cc1)c1ccc(CN2CCCCC2)cc1`, the EC50 in data set [1] turned out to be 0.96 µM; in data set [5], 0.99 µM. Besides, the inhibition in [2] is 98.1%; in data set [3] it was 73.4%. Also, the selectivity ratio in [4] was 101.

For `O=C(Nc1ccc(C2CC2)cc1)c1ccc(CN2CCCCC2)cc1`, the EC50 turned out to be 2.65 µM in data set [1] and 4.57 µM in [5]. Further, the inhibition in data set [2] was determined as 74.3%; in data set [3] it was 66.2%. The selectivity ratio in data set [4] is 22.

On to `CC(c1ccc(C(=O)Nc2ccc(C3CCCCC3)cc2)cc1)N1CCCCC1` (stereo unspecified), for which the remaining at 1 h, 20 µM is 82% in data set [6] and 88% in data set [11]. The EC50 was 0.85 µM in [1], 1.8 µM in data set [7], 5.56 µM in data set [8] and 0.33 µM in data set [5]. Moreover, the inhibition in data set [2] is 99.3%; in [3], 88.9%. Besides, the selectivity ratio in data set [4] came to 390; in data set [9], 54. Moreover, the remaining at 1 h in data set [10] stood at 31%; in data set [12], 24%.

As for `O=C(Nc1ccc(C(F)(F)F)nc1)c1ccc(CN2CCCCC2)cc1`, the figures for the inhibition in data set [2] and in data set [3] were 5.4% and 9.4%, respectively.

For `O=C(c1ccc(CN2CCCCC2)cc1)N1CCc2ccc(F)cc21`, the inhibition in data set [2] amounted to 20.1%; in data set [3], 13.5%.

Turning to `COC(=O)c1ccc(NC(=O)c2ccc(CN3CCCCC3)s2)cc1`, the results for the inhibition in data set [2] and in data set [3] were 33.8% and 27.2%, respectively.

Turning to `CS(=O)(=O)Nc1ccc(NC(=O)c2ccc(CN3CCCCC3)cc2)cc1`, the inhibition came out at 3.91% in data set [2] and 6.81% in data set [3].

Take `CC(c1ccc(C(=O)NCCOC2CCCCC2)cc1)N1CCCCC1` (stereo unspecified): the inhibition in data set [2] was determined as 52.4%; in data set [3], 42.5%.

In the case of `O=C(Nc1ccc(C(F)(F)F)c(Cl)c1)c1ccc(CN2CCCCC2)cc1`, the EC50 came out at 2.05 µM in data set [1] and 2.34 µM in data set [5]. Also, the results for the inhibition in data set [2] and in [3] were 99.7% and 98.5%, respectively. The selectivity ratio in data set [4] was found to be 9.

For `O=C(O)c1ccc(NC(=O)c2ccc(CN3CCCCC3)cc2)cc1`, the inhibition in data set [2] was 3.12%; in data set [3], 10.3%.

`O=C(c1ccc(CN2CCCCC2)cc1)N1CCc2cc(C(F)(F)F)ccc21`: the inhibition in data set [2] worked out at 56.4%; in data set [3], 49.6%.

Consider `CNS(=O)(=O)c1ccc(NC(=O)c2ccc(CN3CCCCC3)cc2)cc1`, for which the inhibition in data set [2] was 0%; in [3], 3.3%.

For `N#Cc1ccc(NC(=O)c2ccc(CN3CCCCC3)cc2)cc1`, the inhibition in data set [2] is 0%; in [3] it was 12.4%.

On to `O=C(c1ccc(CN2CCCCC2)cc1)N1CC2(CC2)c2ccccc21`, for which the inhibition turned out to be 74.5% in data set [2] and 34.4% in [3].

For `O=C(Nc1ccc(C(F)(F)F)cc1)c1ccc(CN2CCCCC2)s1`, the EC50 amounted to 3.65 µM in data set [1] and 5.6 µM in [5]. The inhibition in [2] was 80.2%; in data set [3], 70%. Also, in data set [4], the selectivity ratio came out at 9.

Regarding `N#CC(c1ccc(NC(=O)c2ccc(CN3CCCCC3)cc2)cc1)C1CCCC1` (stereo unspecified), the EC50 in [1] was found to be 1.63 µM; in data set [5], 0.73 µM. Further, the inhibition in data set [2] was found to be 96.8%; in data set [3], 94%. Moreover, in [4], the selectivity ratio stood at 99.

For `O=C(Nc1ccc(Cl)c(C(F)(F)F)c1)c1ccc(CN2CCCCC2)cc1`, the EC50 in data set [1] was found to be 1.24 µM; in [5], 1.52 µM. Further, the inhibition came to 99.6% in data set [2] and 98.2% in data set [3]. Further, the selectivity ratio in [4] was 7.

Consider `COC(=O)c1ccc2c(c1)CCN2C(=O)c1ccc(CN2CCCCC2)s1`, for which the inhibition is 38.9% in data set [2] and 0% in data set [3].

For the compound `CS(=O)(=O)c1ccc(NC(=O)c2ccc(CN3CCCCC3)cc2)cc1`, the figures for the inhibition in [2] and in data set [3] were 0% and 17.4%, respectively.

For `COC(=O)c1cccc(NC(=O)c2ccc(CN3CCCCC3)cc2)c1`, the inhibition in data set [2] and in data set [3] was 0% throughout.

For the compound `CN(C)CCOc1ccc(/C(=C(/CCCl)c2ccccc2)c2ccccc2)cc1` [TOREMIFENE], the figures for the EC50 in data set [7], in data set [8] and in data set [5] were 0.67 µM, 3.25 µM and 0.09 µM, respectively.

As for `O=C(NCC1CCC(F)(F)CC1)c1ccc(CN2CCCCC2)cc1`, the inhibition was 42.9% in data set [2] and 23% in [3].

As for `O=C(Nc1ccc(N2CCC(F)(F)CC2)cc1)c1ccc(CN2CCCCC2)cc1`, the values for the 50% effective concentration (EC50) in data set [1] and in [5] were 1.88 µM and 0.82 µM, respectively. Besides, the values for the inhibition in data set [2] and in data set [3] were 99.7% and 88.8%, respectively. For the same compound, the selectivity ratio in [4] amounted to 69.

As to `O=C(c1ccc(CN2CCCCC2)cc1)N1CCc2ccc(Cl)cc21`, the EC50 in [1] was found to be 2.31 µM; in data set [5] it was 2.22 µM. Also, the inhibition stood at 81.5% in data set [2] and 42.4% in data set [3]. Also, the selectivity ratio in data set [4] was found to be 14.

As for `COC(=O)c1ccc(NC(=O)c2ccc(CN3CCOCC3)cc2)cc1`, the inhibition in data set [2] was found to be 57.2%; in data set [3], 68.8%.

In the case of `COC(=O)c1ccc2c(c1)CCN2C(=O)c1ccc(CN2CCCCC2)cc1`, the results for the inhibition in [2] and in [3] were 41.7% and 51.2%, respectively.

As for `CC1(C)CN(C(=O)c2ccc(CN3CCCCC3)cc2)c2ccccc21`, the EC50 in data set [1] came out at 2.9 µM; in [5], 2.22 µM. Besides, the results for the inhibition in [2] and in data set [3] were 87.3% and 21.4%, respectively. In addition, the selectivity ratio in data set [4] is 33.

Regarding `COC(=O)c1ccc(NC(=O)c2ccc(C(=O)N3CCCCC3)cc2)cc1`, the inhibition is 12.9% in data set [2] and 0% in data set [3].

Consider `CC(c1ccc(C(=O)N2CCc3ccc(C(F)(F)F)cc32)cc1)N1CCCCC1` (stereo unspecified), for which the EC50 in data set [1] came out at 1.73 µM; in data set [5], 1.56 µM. Further, the inhibition in data set [2] is 95.6%; in data set [3], 76.9%. Besides, in data set [4], the selectivity ratio turned out to be 21.

On to `O=C(NCCC1CCCCC1)c1ccc(CN2CCCCC2)cc1`, for which the EC50 turned out to be 7.74 µM in data set [1] and 2.32 µM in data set [5]. In addition, the values for the inhibition in data set [2] and in data set [3] were 90.9% and 27.3%, respectively. In addition, in [4], the selectivity ratio turned out to be 25.

As for `CC(C)c1ccc(NC(=O)c2ccc(CN3CCCCC3)cc2)cc1`, the EC50 in data set [1] was 2.1 µM; in data set [5], 2.87 µM. The inhibition turned out to be 93.1% in [2] and 67.5% in data set [3]. The selectivity ratio in data set [4] was determined as 10.

`O=C(Nc1ccc(C(F)(F)F)cc1)c1ccc(CN2CCCCC2)cc1`: the figures for the EC50 in data set [1] and in data set [5] were 5.7 µM and 3.87 µM, respectively. For the same compound, the inhibition in data set [2] was 89.9%; in data set [3], 79.3%. For the same compound, in data set [4], the selectivity ratio was found to be 9.

Broadly, the EC50 is the concentration giving half of the maximal effect. By inhibition is commonly meant the change of the read-out against control, counted positive when it falls.
